Source: PubChem (several laboratories)
Sampled rows, rich in hits. Any-hit rate of the full collection: about 4.8%.
PAFAH2 inh: PAFAH2 (human) inhibition | recombinant PAFAH2, FP-rhodamine activity probe, fluorescence polarization | inhibition, % at 3.39 µM | 340,000 tested, 0.99% active | AID 492956;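 active = inhibition above the mean over all tested compounds plus 3 SD, cut at about 30% in these data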;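 note: inhibitors block probe labeling of enzyme so polarization drops; 0% = enzyme with DMSO and 100% = wells lacking PAFAH2 protein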
pPAFAH inh: inhibitors of human plasma PAF acetylhydrolase (pPAFAH); 330,000 tested, 1.5% active; AID 463082; Q13093; recombinant pPAFAH, FP-rhodamine probe fluorescence polarization; inhibition, % at 3.39 µM;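 active = inhibition above the mean inhibition across the screen plus 3 SD, cut at about 25% in these data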;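 note: inhibitors block binding of the rhodamine activity-based probe so polarization drops; 0% = enzyme with DMSO and 100% = wells lacking pPAFAH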
PAFAH1B3 FP inh: inhibitors of human PAFAH1B3 | 340,000 tested, 0.28% active | Q15102 | inhibition, % at 3.39 µM | recombinant PAFAH1B3, FP-rhodamine probe, fluorescence polarization;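 active = inhibition above the screen-wide average of all tested compounds plus 3 SD, cut at about 25% in these data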;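 note: 0% = enzyme with DMSO only and 100% = wells lacking PAFAH1B3 protein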
NR3A LBD binder: modulators (binders) of human NR3A ligand-binding domain. NR3A LBD differential scanning fluorimetry, Tm shift; 0% = protein alone, 100% = glycine-bound protein. Tm shift relative to glycine control, % at 25 µM. 340,000 tested, 2.5% active;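 active = melting temperature shift of at least 10% of the positive control shift, at one fixed dose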
PAFAH1B2 FP inh: blocks human PAF acetylhydrolase 1b catalytic subunit 2; inhibition, % at 3.39 µM; 340,000 tested, 1.2% active; P68402; recombinant PAFAH1B2, FP-rhodamine activity probe, fluorescence polarization;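 active = inhibition above the mean of all tested compounds plus 3 SD, cut at about 24% in these data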;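 note: 0% = enzyme with DMSO and 100% = wells lacking PAFAH1B2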
UCH37 DUB inh: inhibitors of human deubiquitinating enzyme UCH37; Q9Y5K5; purified proteasome/UCH37, Ub-AMC cleavage fluorescence; inhibition, % (no concentration beside the values); 330,000 tested, 0.33% active;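 active = mean inhibition over replicate wells above about 20%, limit read from the data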;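 note: 0% = compound-free wells with enzyme and 100% = wells lacking proteasome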
Target sequence (Q9Y5K5 whole entry, looked up): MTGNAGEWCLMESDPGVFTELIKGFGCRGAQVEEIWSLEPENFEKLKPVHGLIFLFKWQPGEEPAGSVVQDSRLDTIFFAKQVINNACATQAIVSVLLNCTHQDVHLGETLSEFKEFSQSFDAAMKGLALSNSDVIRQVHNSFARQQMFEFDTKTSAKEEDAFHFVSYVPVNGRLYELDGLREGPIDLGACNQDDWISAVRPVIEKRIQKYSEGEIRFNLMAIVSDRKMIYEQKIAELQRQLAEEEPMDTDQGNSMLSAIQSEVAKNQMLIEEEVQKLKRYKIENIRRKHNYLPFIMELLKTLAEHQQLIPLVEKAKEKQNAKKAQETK
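system = Proteasome-associated human UCH37 deubiquitinase | amount = 0.15 nM proteasome as dispensed | medium = pH 7.4 Tris-HCl (50 mM) with ovalbumin, ATP-MgCl2, DTT | incubation = 30 min preincubation with enzyme, 25 min cleavage at room temperature | detection = AMC fluorescence 355/460 nm | read-out basis = percent inhibition | controls = no-proteasome and no-compound wells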
An asterisk follows results filed as active; · = no result shown.

SMILES	PAFAH2 inh	pPAFAH inh	PAFAH1B3 FP inh	NR3A LBD binder	PAFAH1B2 FP inh	UCH37 DUB inh
Cc1cccc(NS(=O)(=O)c2cccc(C(=O)NCCCN3CCCC3=O)c2)c1	-2	28*	0	-3	6	2
Cc1ccc2[nH]c(=O)c(C(c3nnnn3CC3CCCO3)N3CCCc4ccccc43)cc2c1 (stereo not given)	1	4	0	19*	1	4
C(=NN1CCN(Cc2ccccc2)CC1)c1cccs1	·	·	·	·	·	1
COc1ccc(C(=O)CCc2ccccc2)c(O)c1	0	3	2	1	8	2
CC(=NNC(=O)C1CCCC1)c1ccc(Cl)c(Cl)c1	·	·	·	·	·	1
COc1cccc(C(=O)OCC(=O)NC23CC4CC(CC(C4)C2)C3)c1	82*	27*	12	-1	19	3
COc1ccc(/C=N\NC(=O)c2cccc(F)c2)cc1COc1ccccc1	-22	-11	-4	16*	-11	·
CCOC(=O)c1c(CC(C)C)csc1NC(=O)COC(=O)c1ccc(O)cc1	0	·	3	25*	-2	-3
Nc1ccc(-c2nc(-c3ccccc3)nc3ccccc23)cc1	5	10	5	7	1	-234
CC(/C=C1\SC(=S)N(NC(=O)c2ccccc2C)C1=O)=C\c1ccccc1	-4	-4	2	2	1	5
C(=NNc1nnnn1-c1ccccc1)c1ccncc1	·	·	·	·	·	6
Cc1ccccc1NN=Cc1sc(=O)n(Cc2cccc(C(=O)O)c2)c1Cl	·	·	·	·	·	14
O=C(CC1S/C(=N/N=C/C=C/c2ccccc2)NC1=O)Nc1ccc(Cl)c(Cl)c1 (stereo not given)	-9	2	-8	37*	-4	·
COc1cc2cc(-c3ccc(O)cc3O)nc(C)c2cc1OC	1	21	14	29*	1	7
NS(=O)(=O)c1ccc(N=Nc2c(=O)[nH]n3c(=O)c4c([nH]c23)CCCC4)cc1	7	10	8	-1	7	21*
C=CCN1C(=O)CSC1=NN=Cc1cccc([N+](=O)[O-])c1	·	·	·	·	·	2
O=C(Oc1cccc(C=NNc2nc(Nc3ccccc3)nc(N3CCOCC3)n2)c1)c1ccco1	·	·	·	·	·	6
Cc1ccc(S(=O)(=O)Nc2cccc(Cl)c2)cc1NC(=O)C1CC1	9	34*	14	-4	2	3
C#CCOCCOCCOCCNc1nc(N2CCN(C(=O)CCCCCCCCCCNC(=O)Cn3cc(CCCCCN)nn3)CC2)nc(N2CCN(C(=O)CCCCCCCCCCNC(=O)[C@H]([C@@H](C)CC)n3cc(CCCCCN)nn3)CC2)n1	-2	3	-7	28*	6	·
Cc1csc(SCC(=O)NCCc2ccc(Cl)cc2)n1	4	7	9	3	32*	2
Clc1ccccc1-c1nc(C=NN2CCOCC2)c2ccccn12	·	·	·	·	·	7
COc1ccc(C(=O)NC2CCCCC2)cc1OC1CCN(C(C)C)CC1	-1	0	4	13*	2	4
Cc1oc2ccc(OCc3ccc(F)cc3)cc2c1C(=O)O	-2	-2	-4	-2	25*	6
CCCSc1cc(NCCOC(=O)CCC)c([N+](=O)[O-])c2nonc12	-8	2	6	-15	4	2
O=C(Cc1nc(=O)c2ccccc2s1)Nc1ccccc1	-14	-4	3	18*	3	-4
SMILES	PAFAH2 inh	pPAFAH inh	PAFAH1B3 FP inh	NR3A LBD binder	PAFAH1B2 FP inh	UCH37 DUB inh
O=[N+]([O-])c1ccc(NN=Cc2cn(-c3ccccc3)nc2-c2ccccc2)cc1	·	·	·	·	·	5
CCN(CC)c1ccc(NC(=O)C2CC(=O)N(Cc3ccccc3)C2)cc1 (stereo not given)	5	12	4	0	4	4
O=C(CCN1C(=O)/C(=C/c2ccccc2Cl)SC1=S)NNC(=O)c1ccccc1O	15	30*	23	10	5	11
CC(=NOCC(=O)OCC(=O)NC(=O)c1ccccc1)c1ccc2c(c1)OCO2	·	·	·	·	·	4
CC(C)CNS(=O)(=O)c1ccc(S(=O)(=O)N2CCCN(Cc3ccccc3)C2)cc1	-11	7	-4	13*	-2	1
COc1ccc(-c2cc(-c3cc(C)ccc3O)[nH]n2)cc1	5	-10	3	14*	5	5
CC1(C)Oc2ccc3ccc(=O)oc3c2C(C=NO)C1=O (stereo not given)	·	·	·	·	·	-12
COc1ccccc1CNC(=O)COc1cc2c(c3oc(=O)cc(C)c13)CCC(C)(C)O2	18	12	2	0	27*	-208
